Columns and labels:
231-BR cells = assay: MTT in vitro cytotoxicity assay; type: cell-based; conditions: Homo sapiens, 72 h, read-out: IC50 values and maximal toxicity
In short: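 231-BR cells seeded at 2,000/well 24 h before compound addition. Ethanol drug stocks were serially diluted into culture medium and added to triplicate wells, then cultured 72 h. Viable cells were read by MTT, normalized to drug-free viable cells at endpoint. At least 3 independent experiments.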

neuronal tubulin = assay: fluorescence-enhanced tubulin polymerization assay; type: biochemical; conditions: ratio of tubulin polymerization ED50 values
[1] = mice, favorable half-life; cited from earlier work
[2] = tested on: breast cancer brain metastases; conditions: phase II, cited from earlier work
[3] = tested on: intracerebrally implanted MDA-MB-435, Lu7187 and Lu7466 tumor cells; conditions: cited from earlier work; for growth of intracerebrally implanted tumor cells: MDA-MB-435, Lu7187 and Lu7466 cells
[4] = tested on: experimental brain metastases; conditions: 2 experimental brain metastasis models, radiolabeled drug; cited from earlier work
231-BR primary tumors = assay: breast primary tumor model; type: in vivo, mouse
231-BR brain metastases = assay: experimental brain metastasis model; type: in vivo, mouse
[5] = tested on: breast cancer brain metastases; conditions: phase II, cited from earlier work; remark: listed apart in the source

SMILES: CC(=O)O[C@@]12CO[C@@H]1C[C@H](O)[C@@]1(C)C(=O)[C@H](O)C3=C(C)[C@@H](OC(=O)[C@H](O)[C@@H](NC(=O)OC(C)(C)C)c4ccccc4)C[C@@](O)([C@@H](OC(=O)c4ccccc4)[C@H]21)C3(C)C [Docetaxel]
- IC50 (231-BR cells): < 10 nM
- ED50 compound/ ED50 paclitaxel (neuronal tubulin): 1.07

SMILES: C/C(=C\c1csc(C)n1)[C@@H]1C[C@@H]2O[C@]2(C)CCC[C@H](C)[C@H](O)[C@@H](C)C(=O)C(C)(C)[C@@H](O)CC(=O)O1 [patupilone]
- brain distribution [1]: Significant brain distribution
- partial responses, patients ([2]; 6 of 31): 19%
- stable disease, patients ([2]; 9 of 31): 29%
- incidence of peripheral neuropathy [2]: 27%

SMILES: CC(=O)O[C@H]1C(=O)[C@@]2(C)[C@H]([C@H](OC(=O)c3ccccc3)[C@]3(O)C[C@H](OC(=O)[C@H](O)[C@@H](NC(=O)c4ccccc4)c4ccccc4)C(C)=C1C3(C)C)[C@]1(OC(C)=O)CO[C@@H]1C[C@@H]2O [Paclitaxel]
- growth of intracerebrally implanted tumor cells [3]: nonsignificant effects
- IC50 (231-BR cells): < 10 nM
- experimental lesions with sufficient uptake to show a cytotoxic response [4]: 10%
- amount of acetylated tubulin-α in primary tumors (231-BR primary tumors; 18 mg/kg i.v. every 4 days ×3, immunofluorescence): increase
- estimated tumor growth rate (slope) of log10 tumor volume (231-BR primary tumors; 18 mg/kg i.v. every 4 days ×3 from day 37, days 41 to 48): −0.0450 ± 0.00743
- prevention of brain metastatic colonization (231-BR brain metastases; 18 mg/kg ×3, early or late, all points not significant): ineffective
- Ki67-positive 231-BR cells in brain metastases (proliferation), mean (231-BR brain metastases; day 28, 48 hours after final late 18 mg/kg treatment, vehicle 56.0% ± 2.22%): 54.4% ± 1.91%

SMILES: C=CC[C@H]1C(=O)C(C)(C)[C@@H](O)CC(=O)O[C@H](c2ccc3sc(C)nc3c2)C[C@@H]2O[C@]2(C)CCC[C@H](C)[C@@H]1O [Sagopilone]
- growth of intracerebrally implanted tumor cells [3]: reduced the growth
- weight loss [3]: 6%
- BBB penetration ([3]; mice, favorable AUC and half-life): crossed the BBB
- patients achieving partial responses ([5]; progressive brain metastases after whole brain radiation therapy, two patients): 13.3%
- median progression-free survival [5]: 1.4 months
- overall survival [5]: 5.3 months

SMILES: C/C(=C\c1csc(C)n1)[C@@H]1C[C@@H]2O[C@]2(C)CCC[C@H](C)[C@H](O)[C@@H](C)C(=O)C(C)(C)[C@@H](O)CC(=O)N1 [ixabepilone]
- IC50 (231-BR cells): < 10 nM
- toxicity of initial doses (231-BR brain metastases; mice, initial 2 doses of 5 mg/kg): significant toxicity
